Structures are written as SMILES. Values after ≈ are worked out from the molar mass of the structure shown.

In general, MIC refers to the lowest concentration found to suppress growth.

Assay type in all cases: functional
The test system of test [1] is Candida tropicalis. In words: Tested for minimum inhibitory concentration against Candida tropicalis 43 (C.t) at pH of 4.5. A digest of the protocol: (§1)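 Broth microdilution in malt extract broth, initial pH 4.5 or 6.5, with 1×10^3 CFU per 0.2 mL well of thawed stored cultures. Compound stocks were made in 5% DMSO/0.2% Tween 80 and diluted to final 0.05–100 μg/mL. Plates were incubated 48 h at 30 °C and read macroscopically. MIC was the lowest concentration with no detectable growth. Vehicle-only wells served as controls.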

Test [2] deals with Candida albicans. Kind of test: Tested for minimum inhibitory concentration against Candida albicans 124 (Candida albicans) at pH of 4.5. The method in brief:
as §1

Test [3] concerns Meyerozyma guilliermondii. In words: Tested for minimum inhibitory concentration against Candida guilliermondii 80 (C.g) at pH of 6.5. A digest of the protocol:
as §1

Test [4] deals with Pichia kudriavzevii. Kind of test: Tested for minimum inhibitory concentration against Candida krusei 132 (C.k) at pH of 6.5. A digest of the protocol: as §1
Test [5] deals with Candida albicans. In words: Tested for minimum inhibitory concentration against Candida albicans 124 (Candida albicans) at pH of 6.5. The method in brief:
as §1

The test system of test [6] is Candida tropicalis. Kind of test: Tested for minimum inhibitory concentration against Candida tropicalis 43 (C.t) at pH of 6.5. The method in brief: as §1
The subject of test [7] is Meyerozyma guilliermondii. In words: Tested for minimum inhibitory concentration against Candida guilliermondii 80 (C.g) at pH of 4.5. The method in brief:
as §1

Test [8] relates to Pichia kudriavzevii. Kind of test: Tested for minimum inhibitory concentration against Candida krusei 132 (C.k) at pH of 4.5. A digest of the protocol: as §1

For `CC[C@@H](C)[C@H]1C(=O)NCC(=O)N(C)[C@@H](C(C)C)C(=O)N[C@@H](Cc2ccc(OC)cc2)C(=O)N[C@@H](C)C(=O)N2CCCC[C@H]2C(=O)N(C)[C@@H](C(C)C)C(=O)N[C@@H](C(C)C)C(=O)N(C)[C@@H](CC(=O)O)C(=O)N(C)[C@@H]([C@@H](C)CC)C(=O)N1C`, the MIC in the test on Candida tropicalis [1] worked out at 6.25 mg/L (≈ 5.55 µM); in the test on Candida albicans [2], 3.13 mg/L (≈ 2.78 µM); in test [3], 25 mg/L (≈ 22.2 µM); with Pichia kudriavzevii [4], 50 mg/L (≈ 44.4 µM); against Candida albicans [5], 6.25 mg/L (≈ 5.55 µM); against Candida tropicalis [6], 25 mg/L (≈ 22.2 µM). In addition, the minimum inhibitory concentration (MIC) in test [7] came out at 6.25 mg/L (≈ 5.55 µM); against Pichia kudriavzevii [8] it was 25 mg/L (≈ 22.2 µM).

In the case of `CC[C@H](C)[C@H]1C(=O)NCC(=O)N(C)[C@@H](C(C)C)C(=O)N[C@@H](Cc2ccc(OC)cc2)C(=O)N[C@@H](C)C(=O)N[C@@H](C)C(=O)N2CCCC[C@H]2C(=O)N(C)[C@@H](C(C)C)C(=O)N[C@@H](C(C)C)C(=O)N(C)[C@@H](CC(=O)O)C(=O)N(C)[C@@H]([C@@H](C)CC)C(=O)N1C`, the MIC (in the test with Candida tropicalis [1]; in the test on Candida albicans [2]; in test [3]; with Pichia kudriavzevii [4]; against Candida albicans [5]; against Candida tropicalis [6]) was greater than 100 mg/L each time. In addition, the MIC (in test [7]; against Pichia kudriavzevii [8]) was greater than 100 mg/L each time.

On to `CC[C@@H](C)[C@H]1C(=O)NCC(=O)N(C)[C@@H](C(C)C)C(=O)N[C@@H](CC(=O)O)C(=O)O[C@H](C)C(=O)N2CCCC[C@H]2C(=O)N(C)[C@@H](C(C)C)C(=O)N[C@@H](C(C)C)C(=O)N(C)[C@@H](CC(=O)O)C(=O)N(C)[C@@H]([C@@H](C)CC)C(=O)N1C`, for which the MIC in the test with Candida tropicalis [1] is greater than 100 mg/L; in the test with Candida albicans [2] it was 100 mg/L (≈ 94 µM); in test [3], greater than 100 mg/L; in the test on Pichia kudriavzevii [4], greater than 100 mg/L; against Candida albicans [5] it was greater than 100 mg/L; in the test on Candida tropicalis [6] it was greater than 100 mg/L. Besides, the minimum inhibitory concentration (MIC) (in test [7]; against Pichia kudriavzevii [8]) was greater than 100 mg/L each time.

Consider `CC[C@@H](C)[C@H]1C(=O)NCC(=O)N(C)[C@@H](C(C)C)C(=O)N[C@@H](Cc2ccc(OC)cc2)C(=O)O[C@H](C)C(=O)N2CCCC[C@H]2C(=O)N(C)[C@@H](C(C)C)C(=O)N[C@@H](C(C)C)C(=O)N(C)[C@@H](CC(=O)NC[Si](C)(C)C)C(=O)N(C)[C@@H]([C@@H](C)CC)C(=O)N1C`, for which the MIC (against Candida tropicalis [1]; with Candida albicans [2]; in test [3]; in the test on Pichia kudriavzevii [4]; against Candida albicans [5]; with Candida tropicalis [6]) was greater than 100 mg/L each time. Moreover, the MIC (in test [7]; in the test on Pichia kudriavzevii [8]) was greater than 100 mg/L each time.

For `CC[C@@H](C)[C@H]1C(=O)NCC(=O)N(C)[C@@H](C(C)C)C(=O)N[C@@H](Cc2ccc(OC)cc2)C(=O)O[C@H](C)C(=O)N2CCCC[C@H]2C(=O)N(C)[C@@H](C(C)C)C(=O)N[C@@H](C(C)C)C(=O)N(C)[C@@H](CCOC(C)=O)C(=O)N(C)[C@@H]([C@@H](C)CC)C(=O)N1C`, the MIC in the test on Candida tropicalis [1] was 100 mg/L (≈ 86.6 µM); with Candida albicans [2] it was 12.5 mg/L (≈ 10.8 µM); in test [3], greater than 100 mg/L; against Pichia kudriavzevii [4] it was greater than 100 mg/L; with Candida albicans [5], 50 mg/L (≈ 43.3 µM); against Candida tropicalis [6] it was greater than 100 mg/L. The MIC (in test [7]; against Pichia kudriavzevii [8]) was greater than 100 mg/L throughout.

For `CC[C@@H](C)[C@H]1C(=O)NCC(=O)N(C)[C@@H](C(C)C)C(=O)N[C@@H](Cc2ccc(OC)cc2)C(=O)O[C@H](C)C(=O)N2CCCC[C@H]2C(=O)N(C)[C@@H](C(C)C)C(=O)N[C@@H](C(C)C)C(=O)N(C)[C@@H](CC(=O)Nc2ccc(Br)cc2)C(=O)N(C)[C@@H]([C@@H](C)CC)C(=O)N1C`, the minimum inhibitory concentration (MIC) (with Candida tropicalis [1]; against Candida albicans [2]; in test [3]; with Pichia kudriavzevii [4]; against Candida albicans [5]; against Candida tropicalis [6]) was greater than 100 mg/L throughout. For the same compound, the MIC (in test [7]; in the test with Pichia kudriavzevii [8]) was greater than 100 mg/L throughout.

For `C=CCOc1ccc(C[C@@H]2NC(=O)[C@H](C(C)C)N(C)C(=O)CNC(=O)[C@H]([C@H](C)CC)N(C)C(=O)[C@H]([C@@H](C)CC)N(C)C(=O)[C@H](CC(=O)O)N(C)C(=O)[C@H](C(C)C)NC(=O)[C@H](C(C)C)N(C)C(=O)[C@@H]3CCCCN3C(=O)[C@@H](C)OC2=O)cc1`, the MIC is 100 mg/L (≈ 86.8 µM) in the test with Candida tropicalis [1]; 3.13 mg/L (≈ 2.72 µM) with Candida albicans [2]; 100 mg/L (≈ 86.8 µM) in test [3]; greater than 100 mg/L against Pichia kudriavzevii [4]; 6.25 mg/L (≈ 5.42 µM) against Candida albicans [5]; 100 mg/L (≈ 86.8 µM) in the test with Candida tropicalis [6]. In addition, the minimal inhibitory concentration (MIC) (in test [7]; against Pichia kudriavzevii [8]) was 100 mg/L (≈ 86.8 µM) each time.

Turning to `CC[C@@H](C)[C@H]1C(=O)NCC(=O)N(C)[C@@H](C(C)C)C(=O)N[C@@H](Cc2ccc(OC)cc2)C(=O)O[C@H](C)C(=O)N2CCCC[C@H]2C(=O)N(C)[C@@H](C(C)C)C(=O)N[C@@H](C(C)C)C(=O)N(C)[C@@H](CC(=O)N(CC)CC)C(=O)N(C)[C@@H]([C@@H](C)CC)C(=O)N1C`, the MIC (with Candida tropicalis [1]; in the test on Candida albicans [2]; in test [3]; in the test on Pichia kudriavzevii [4]; against Candida albicans [5]; against Candida tropicalis [6]) was greater than 100 mg/L throughout. In addition, the MIC (in test [7]; in the test on Pichia kudriavzevii [8]) was greater than 100 mg/L throughout.

For the compound `CC[C@@H](C)[C@H]1C(=O)NCC(=O)N(C)[C@@H](C(C)C)C(=O)N[C@@H](Cc2ccc(O)cc2)C(=O)O[C@H](C)C(=O)N2CCCC[C@H]2C(=O)N(C)[C@@H](C(C)C)C(=O)N[C@@H](C(C)C)C(=O)N(C)[C@@H](CC(=O)O)C(=O)N(C)[C@@H]([C@@H](C)CC)C(=O)N1C`, the minimal inhibitory concentration (MIC) with Candida tropicalis [1] is greater than 100 mg/L; against Candida albicans [2], greater than 100 mg/L; in test [3], 100 mg/L (≈ 89.9 µM); with Pichia kudriavzevii [4], 100 mg/L (≈ 89.9 µM); in the test with Candida albicans [5], 50 mg/L (≈ 44.9 µM); against Candida tropicalis [6], 100 mg/L (≈ 89.9 µM). In addition, the minimum inhibitory concentration (MIC) (in test [7]; in the test on Pichia kudriavzevii [8]) was greater than 100 mg/L in each case.

Turning to `CC[C@@H](C)[C@H]1C(=O)NCC(=O)N(C)[C@@H](C(C)C)C(=O)N[C@@H](Cc2ccc(OCc3ccc(Cl)cc3)cc2)C(=O)O[C@H](C)C(=O)N2CCCC[C@H]2C(=O)N(C)[C@@H](C(C)C)C(=O)N[C@@H](C(C)C)C(=O)N(C)[C@@H](CC(=O)O)C(=O)N(C)[C@@H]([C@@H](C)CC)C(=O)N1C`, the MIC against Candida tropicalis [1] is greater than 100 mg/L; against Candida albicans [2] it was 100 mg/L (≈ 80.8 µM); in test [3], greater than 100 mg/L; against Pichia kudriavzevii [4], greater than 100 mg/L; in the test on Candida albicans [5] it was greater than 100 mg/L; against Candida tropicalis [6] it was greater than 100 mg/L. In addition, the minimum inhibitory concentration (MIC) (in test [7]; in the test on Pichia kudriavzevii [8]) was greater than 100 mg/L each time.

As to `CC[C@@H](C)[C@H]1C(=O)NCC(=O)N(C)[C@@H](C(C)C)C(=O)N[C@@H](Cc2ccc(OC)cc2)C(=O)O[C@H](C)C(=O)N2CCCC[C@H]2C(=O)N(C)[C@@H](C(C)C)C(=O)N[C@@H](C(C)C)C(=O)N(C)[C@@H](CCCl)C(=O)N(C)[C@@H]([C@@H](C)CC)C(=O)N1C`, the MIC (in the test on Candida tropicalis [1]; in the test with Candida albicans [2]; in test [3]; against Pichia kudriavzevii [4]; with Candida albicans [5]; against Candida tropicalis [6]) was greater than 100 mg/L throughout. Further, the minimal inhibitory concentration (MIC) (in test [7]; against Pichia kudriavzevii [8]) was greater than 100 mg/L each time.

Take `CC[C@@H](C)[C@H]1C(=O)NCC(=O)N(C)[C@@H](C(C)C)C(=O)N[C@@H](Cc2ccc(OC)cc2)C(=O)O[C@H](C)C(=O)N2CCCC[C@H]2C(=O)N(C)[C@@H](C(C)C)C(=O)N[C@@H](C(C)C)C(=O)N(C)[C@@H](CC(=O)OC(C)(C)C)C(=O)N(C)[C@@H]([C@@H](C)CC)C(=O)N1C`: the MIC (in the test with Candida tropicalis [1]; in the test with Candida albicans [2]; in test [3]; against Pichia kudriavzevii [4]; against Candida albicans [5]; in the test with Candida tropicalis [6]) was greater than 100 mg/L throughout. In addition, the MIC (in test [7]; with Pichia kudriavzevii [8]) was greater than 100 mg/L throughout.

With `CC[C@@H](C)[C@H]1C(=O)NCC(=O)N(C)[C@@H](C(C)C)C(=O)N[C@@H](Cc2ccc(OC)cc2)C(=O)O[C@H](C)C(=O)N2CCCC[C@H]2C(=O)N(C)[C@@H](C(C)C)C(=O)N[C@@H](C(C)C)C(=O)N(C)[C@@H](CCN=[N+]=[N-])C(=O)N(C)[C@@H]([C@@H](C)CC)C(=O)N1C`, the MIC (in the test with Candida tropicalis [1]; in the test on Candida albicans [2]; in test [3]; with Pichia kudriavzevii [4]; against Candida albicans [5]; in the test on Candida tropicalis [6]) was greater than 100 mg/L each time. The minimal inhibitory concentration (MIC) (in test [7]; against Pichia kudriavzevii [8]) was greater than 100 mg/L each time.

As for `CC[C@@H](C)[C@H]1C(=O)NCC(=O)N(C)[C@@H](C(C)C)C(=O)N[C@@H](Cc2ccc(OC)cc2)C(=O)O[C@H](C)C(=O)N2CCCC[C@H]2C(=O)N(C)[C@@H](C(C)C)C(=O)N[C@@H](C(C)C)C(=O)N(C)[C@@H](CCO)C(=O)N(C)[C@@H]([C@@H](C)CC)C(=O)N1C`, the MIC (in the test with Candida tropicalis [1]; with Candida albicans [2]; in test [3]; against Pichia kudriavzevii [4]; with Candida albicans [5]; in the test on Candida tropicalis [6]) was greater than 100 mg/L throughout. In addition, the minimal inhibitory concentration (MIC) (in test [7]; against Pichia kudriavzevii [8]) was greater than 100 mg/L each time.

As for `CCCCCCCCOC(=O)C[C@H]1C(=O)N(C)[C@@H]([C@@H](C)CC)C(=O)N(C)[C@@H]([C@H](C)CC)C(=O)NCC(=O)N(C)[C@@H](C(C)C)C(=O)N[C@@H](Cc2ccc(OC)cc2)C(=O)O[C@H](C)C(=O)N2CCCC[C@H]2C(=O)N(C)[C@@H](C(C)C)C(=O)N[C@@H](C(C)C)C(=O)N1C`, the MIC (in the test with Candida tropicalis [1]; in the test on Candida albicans [2]; in test [3]; against Pichia kudriavzevii [4]; against Candida albicans [5]; with Candida tropicalis [6]) was greater than 100 mg/L throughout. Also, the MIC (in test [7]; with Pichia kudriavzevii [8]) was greater than 100 mg/L in each case.

The values are drawn from ChEMBL document CHEMBL1127799, “Derivatives of a novel cyclopeptolide. 1. Synthesis, antifungal activity, and structure-activity relationships” (1994).
